From ChEMBL document CHEMBL4715800, “Synthesis and Antiviral Evaluation of Octadecyloxyethyl Benzyl 9-[(2-Phosphonomethoxy)ethyl]guanine (ODE-Bn-PMEG), a Potent Inhibitor of Transient HPV DNA Amplification” (J Med Chem, 2016) come the findings set out here.

Type in all cases: ADME, cell-based
Data set [1] in a line: Drug uptake in HFF cells at 1 uM incubated for 1 to 48 hrs using [14C]-labelled compound by liquid scintillation counting. The following applies: human, time 1-48 hrs. In outline:
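HFF cells exposed to 1 μM [14C]-labelled compound for 1 to 48 h. Cell-associated radioactivity measured in duplicate to assess uptake.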

Data set [2] can be described thus: Drug level in HFF cells treated with 1 uM [14C]-labelled ODE-Bn-PMEG assessed as compound levels incubated for 48 hrs by liquid scintillation counting. The following applies: human.
Data set [3] can be described thus: Drug metabolism in HFF cells assessed as PMEGp levels at 1 uM incubated for 48 hrs using [14C]-labelled compound by liquid scintillation counting. Particulars: human; call rule not given here. In short, it runs like this:
(§1)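 HFF cells exposed for 48 h to 1 μM [14C]-labelled compound, then drug removed. Intracellular PMEG, PMEGp and PMEGpp measured. Values are the average of two separate determinations.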

The nature of data set [4]: Drug metabolism in HFF cells assessed as PMEG levels at 1 uM incubated for 48 hrs using [14C]-labelled compound by liquid scintillation counting. Particulars: human. In outline: as §1
Data set [5] is described as follows: Drug metabolism in HFF cells assessed as PMEGpp levels at 1 uM measured for 14 days using [14C]-labelled compound by liquid scintillation counting. The following applies: human, 336 h, TDE = time-dependent effect, time 14 day. In outline: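 After 48 h exposure to 1 μM [14C]-labelled compound, drug removed from HFF cells. Persistence of intracellular PMEGpp followed over time; average of two separate determinations.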

In the case of `Nc1nc2c(ncn2CCOCP(=O)(O)O)c(=O)[nH]1` [GS-438], the Drug uptake entry in data set [1] and in data set [2] was “Active” throughout.

Consider `CCCCCCCCCCCCCCCCCCOCCOP(=O)(COCCn1cnc2c(=O)[nH]c(N)nc21)OCc1ccccc1` (stereo unspecified), for which the Drug uptake entry is listed as “Tde” in data set [1] (TDE = time-dependent effect), “Metabolite_Detected” in data set [3] and “Metabolite_Detected” in data set [4]. For the same compound, the Drug metabolism entry in data set [5] was “Tde”.
